Measurements: paper PMC4470474 (Analytical biochemistry, 2014)
Read-outs that look alike come from different tables or passages of the source.

Tests used:
[1] = biological target: T1, Co(II)-HDAC8 (Homo sapiens, UniProt Q9BY41); format: biochemical; details: for substrate inhibition at higher peptide concentrations: peptide 0 – 1600 μM; for effect of pre-incubation of the peptide with Chelex 100 on observed activity: ~6 % (v/v) Chelex 100, room temperature, three hours
T1 sequence (Q9BY41 1-377): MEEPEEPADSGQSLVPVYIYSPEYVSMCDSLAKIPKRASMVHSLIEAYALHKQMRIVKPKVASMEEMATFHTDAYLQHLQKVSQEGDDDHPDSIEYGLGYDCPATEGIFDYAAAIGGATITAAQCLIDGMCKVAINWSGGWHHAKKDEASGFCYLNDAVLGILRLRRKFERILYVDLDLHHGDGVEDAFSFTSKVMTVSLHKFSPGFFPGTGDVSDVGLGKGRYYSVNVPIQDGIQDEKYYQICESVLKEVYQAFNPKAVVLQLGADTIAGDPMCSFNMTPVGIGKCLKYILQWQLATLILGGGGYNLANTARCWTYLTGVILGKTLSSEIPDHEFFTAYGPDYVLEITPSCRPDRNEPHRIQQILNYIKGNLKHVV

[2] = biological target: T1, Co(II)-HDAC8; test: Fluorescamine assay, HDAC8-catalyzed deacetylation; format: biochemical; details: 200 μM peptide, 0.5 μM HDAC8, 30°C
How it was run: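 Started with 0.5 μM HDAC8 and quenched with 1 μM TSA at 0, 30, 60 and 90 min. Enzyme removed by 10K filtration. Flow-through mixed with 1 M boric acid pH 9 and fluorescamine, 10 min at RT. Fluorescence read at ex 340/em 460 nm against an N-α-acetyl lysine methyl ester standard curve (0–5 μM).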

[3] = biological target: HDAC3/NCOR1 (Homo sapiens, UniProt O15379+O75376); test: Optimized stopped coupled acetate assay, HDAC3/NCOR1-catalyzed deacetylation; format: biochemical; details: 100 μM peptide, 0.5 μM HDAC3/NCOR1
How it was run: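 Started with 0.5 μM HDAC3/NCOR1 and quenched with 0.37% HCl at 0, 30, 60 and 90 min. Flash frozen at −80°C, then neutralised with 0.6% NaHCO₃. Pre-equilibrated ACS/citrate synthase/MDH coupler mix (ATP, NAD⁺, CoA, malate) added, 40 min at RT. NADH fluorescence read at ex 340/em 460 nm.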

[4] = biological target: T1, Co(II)-HDAC8; test: Optimized continuous coupled acetate assay, HDAC8-catalyzed deacetylation; format: biochemical; details: Figure 5 legend, 100 μM peptide
How it was run: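 Continuous coupled format in EDTA-stripped plates. Mixed 2:1 with Ac-KGGAKac-NH₂ (100 μM final). Started with Co(II)-HDAC8 (0.5–1 μM final). Rate taken from time-dependent NADH fluorescence (ex 340/em 460 nm).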

[5] = system: HDAC8; details: HDAC8-catalyzed deacetylation; ref [25]; cited from earlier work
[6] = system: HDAC8; test: Inhibition of HDAC8 activity by magnesium; format: biochemical, human; details: 2 mM magnesium, continuous assay conditions; Figure S2
[7] = Michaelis-Menten fit, stopped coupled assay, 30°C, pH 8

Chain of HDAC3/NCOR1 (O15379 whole entry): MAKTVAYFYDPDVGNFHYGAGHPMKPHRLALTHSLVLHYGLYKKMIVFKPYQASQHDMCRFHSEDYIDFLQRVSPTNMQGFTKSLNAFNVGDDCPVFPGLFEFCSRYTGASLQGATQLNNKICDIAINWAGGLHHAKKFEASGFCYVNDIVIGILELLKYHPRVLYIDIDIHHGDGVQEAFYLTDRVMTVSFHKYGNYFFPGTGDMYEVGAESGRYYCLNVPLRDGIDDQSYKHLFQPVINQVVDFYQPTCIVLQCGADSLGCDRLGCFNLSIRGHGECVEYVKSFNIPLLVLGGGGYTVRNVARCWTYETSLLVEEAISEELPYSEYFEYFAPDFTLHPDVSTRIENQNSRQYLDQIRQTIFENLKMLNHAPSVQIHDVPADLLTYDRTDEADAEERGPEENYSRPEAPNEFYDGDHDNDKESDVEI
Chain of HDAC3/NCOR1 (O75376 395-489 partner limits assumed): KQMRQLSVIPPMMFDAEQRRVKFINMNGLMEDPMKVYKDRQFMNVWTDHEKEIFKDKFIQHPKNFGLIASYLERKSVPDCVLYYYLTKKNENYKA

Ac-KGGAKac-COO^−
lowering of kcat/KM relative to methylcoumarin peptide ([1]; C-terminal carboxylate vs methylcoumarin): 50 fold | Km [1, 7]: 730 µM | kcat [1, 7]: 0.041 s⁻¹ | kcat/KM [1, 7]: 56 M⁻¹ s⁻¹ | deacetylation rate ([1]; coupled acetate assay, 200 μM peptide, 0.5 μM HDAC8): 0.0021 ± 0.0003 µM/s | deacetylation rate [2]: 0.0027 ± 0.0008 µM/s

Ac-KGGAKac-NH2
ΔΔG‡ (kcat/KM) ([1]; Ac-KGGAKac-NH2 compared to Ac-KGGAKac-COO^−): 1.6 kal/mol | initial rate for deacetylation ([1]; Figure 5 legend, side-by-side stopped assay, 0.5 μM Co(II)-HDAC8, 100 μM peptide): 0.018 ± 0.0021 µM/s | kcat/KM enhancement relative to Ac-KGGAKac-COO^− peptide ([1]; amide vs carboxylate): 9 fold | substrate inhibition at higher peptide concentrations ([1]; stopped coupled assay): modest to substantial inhibition was observed at higher peptide concentrations | effect of pre-incubation of the peptide with Chelex 100 on observed activity [1]: no effect | initial rate of deacetylation [3]: 0.015 ± 0.0016 µM/s | initial rate for deacetylation ([4]; 0.5 μM Co(II)-HDAC8): 0.011 ± 0.00041 µM/s | initial rate for deacetylation ([4]; 1 μM Co(II)-HDAC8): 0.022 ± 0.00043 µM/s

Ac-KGGAKac-methylcoumarin [reference compound]
ΔΔG‡ (kcat/KM) ([1]; Ac-KGGAKac-methylcoumarin compared to the C-terminal carboxylate peptide): 2.3 kcal/mol | kcat/KM [5]: 2800 M⁻¹ s⁻¹

Ac-KGGAKacW-NH2
increase of net transition state stabilization ([1]; addition of tryptophan or methylcoumarin moiety to the peptide): 0.1 to 0.5 kcal/mol | substrate inhibition at higher peptide concentrations ([1]; stopped coupled assay): modest to substantial inhibition was observed at higher peptide concentrations | effect of pre-incubation of the peptide with Chelex 100 on observed activity [1]: no effect

magnesium
inhibition of HDAC8 activity [6]: ~ 2 fold
